Consider 55 molecules from ChEMBL document CHEMBL1148286.

For test [1], the target named is Transthyretin (Homo sapiens) (UniProt P02766). Description: The second dissociation constant for binding to WT TTR determined by isothermal titration calorimetry (25 C, pH 8.0). Background: In ITC the heat of successive injections is recorded.
For test [2] the target is unchanged. Briefly: The first dissociation constant for binding to WT TTR determined by isothermal titration calorimetry (25 C, pH 8.0).
Test [3] shares this target. Description: Ability to bind TTR selectively over all other proteins in human blood plasma (equiv bound). The format is cell-free. The method in brief:
(§1)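 Human blood plasma (1.0 mL) incubated with compound from 1.44 mM DMSO stock (final 10.8 µM) at 37 °C for 24 h with rocking. Pre-cleared with quenched sepharose, then TTR captured on anti-TTR antibody sepharose at 4 °C, washed with TSA/0.05% saponin and TSA. Eluted with 100 mM triethylamine pH 11.5. Ligand:TTR stoichiometry measured by reverse-phase HPLC (maximum 2 per tetramer).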

For test [4] the target is unchanged. Description: Transthyretin (TTR) amyloidogenesis inhibition activity by employing an acid-mediated (pH 4.4) WTTTR amyloid fibril formation assay, at 3.6 uM conc. In kind it is functional. In outline:
(§2)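 WT TTR (3.6 µM tetramer) in 10 mM phosphate, 100 mM KCl, 1 mM EDTA pH 7.6, preincubated 30 min at 25 °C with compound from DMSO stock. Acidified to pH 4.4 with acetate buffer, then held 72 h at 37 °C without agitation. Turbidity read at 350 and 400 nm after vortexing. Expressed as % of the no-inhibitor control; triplicate.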

For test [5] the target is unchanged. Description: Transthyretin (TTR) amyloidogenesis inhibition activity by employing an acid-mediated (pH 4.4) WTTTR amyloid fibril formation assay, at 7.2 uM conc. The format is functional. The method in brief:
as §2

Test [6] shares this target. Description: Ability to bind TTR selectively over all other proteins in human blood plasma (equiv bound); None observed. In kind it is cell-free. In outline:
as §1

Structures are written as SMILES.

In the case of `O=C(O)c1ccc(-c2cc(F)cc(F)c2)cc1`, the Kd2 in test [1] came out at 1100 nM. In test [2], the Kd1 turned out to be 9 nM. Moreover, the Plasma selectivity in test [3] was 1.27. The Fibril formation in test [4] amounted to 35.7%; in test [5] it was 3.7%.

As for `O=C(O)c1ccc(-c2cc(F)c(O)c(F)c2)cc1`, the Plasma selectivity in test [3] is 0.07. Further, the Fibril formation stood at 31.7% in test [4] and 3.4% in test [5].

Molecule `Fc1cc(F)cc(-c2ccccc2)c1` registered a Fibril formation in test [5] of 100%.

The molecule `O=Cc1ccc(-c2cc(Cl)cc(Cl)c2)cc1` yielded a Fibril formation in test [5] of 25.4%.

Take `Oc1ccc(-c2cc(F)cc(F)c2)cc1`: the Fibril formation in test [5] was 16.4%.

Take `O=C(O)c1cccc(-c2cc(Cl)c(O)c(Cl)c2)c1`: the Plasma selectivity in test [3] was found to be 0.12. The Fibril formation turned out to be 25.5% in test [4] and 4.4% in test [5].

For `Clc1cc(Cl)cc(-c2ccccc2)c1`, in test [5], the Fibril formation was 52.2%.

Turning to `OCc1ccccc1-c1ccccc1`, the Fibril formation in test [5] amounted to 81%.

In test [5], `COc1ccc(-c2ccc(F)cc2F)cc1C(=O)O` registered a Fibril formation of 69.9%.

Consider `O=C(O)c1cccc(-c2c(F)cccc2F)c1`, for which, in test [3], the Plasma selectivity was 0.29. The Fibril formation in test [4] turned out to be 35.1%; in test [5] it was 6.7%.

Take `Oc1cccc(-c2ccc(F)cc2)c1`: in test [5], the Fibril formation came out at 46.3%.

Consider `Oc1ccc(-c2ccc(F)cc2)cc1`, for which the Fibril formation in test [5] is 53.1%.

On to `O=C(O)c1cc(-c2ccccc2F)ccc1O`, for which the Plasma selectivity in test [3] was found to be 0.07. Further, the Fibril formation in test [4] is 38.7%; in test [5] it was 2.5%.

In test [5], `O=C(O)c1cccc(-c2ccc(F)cc2)c1` returned a Fibril formation of 15.7%.

With `OCc1ccc(-c2ccccc2)cc1`, the Fibril formation in test [5] is 100%.

As to `O=C(O)c1cccc(-c2ccc(F)cc2F)c1`, the Plasma selectivity entry in test [6] is reported as “None observed”. In addition, the results for the Fibril formation in test [4] and in test [5] were 39.4% and 9.1%, respectively.

Consider `O=C(O)c1cc(-c2cc(F)cc(F)c2)ccc1O`, for which, in test [3], the Plasma selectivity result is listed as “None observed”. The values for the Fibril formation in test [4] and in test [5] were 35.5% and 1%, respectively.

In turn, `O=C(O)c1ccc(-c2c(F)cccc2F)cc1` returned a Kd2 in test [1] of 1300 nM. Further, the Fibril formation was determined as 28.5% in test [4] and 4.5% in test [5].

In the case of `O=C(O)c1ccc(-c2ccc(F)cc2)cc1`, the Fibril formation in test [5] amounted to 13.3%.

Regarding `O=C(O)c1ccc(-c2ccc(F)cc2F)cc1`, in test [3], the Plasma selectivity was 0.2. Besides, the figures for the Fibril formation in test [4] and in test [5] were 32.6% and 2.6%, respectively.

Turning to `O=Cc1ccccc1-c1cc(Cl)cc(Cl)c1`, the Plasma selectivity in test [3] is 1.96. Moreover, the Fibril formation in test [4] amounted to 34.5%; in test [5], 7.1%.

Consider `OCc1ccccc1-c1cc(Cl)cc(Cl)c1`, for which the Plasma selectivity result in test [6] is on record as “None observed”. Moreover, the Fibril formation turned out to be 33.6% in test [4] and 7.7% in test [5].

`O=C(O)c1ccccc1-c1cc(Cl)cc(Cl)c1` yielded a Fibril formation in test [5] of 45.4%.

Regarding `O=Cc1cccc(-c2cc(F)cc(F)c2)c1`, the Fibril formation in test [5] came out at 64.3%.

Regarding `O=C(O)c1cc(-c2ccc(F)cc2)ccc1O`, the Plasma selectivity in test [3] is 0.09. In addition, the Fibril formation turned out to be 38.7% in test [4] and 2.6% in test [5].

In turn, `O=Cc1ccc(-c2ccccc2)cc1` showed a Fibril formation in test [5] of 93.5%.

In the case of `O=C(O)c1cccc(-c2cc(F)c(O)c(F)c2)c1`, the Plasma selectivity result in test [3] is “None observed”. Besides, the Fibril formation in test [4] turned out to be 38.5%; in test [5] it was 3.5%.

Regarding `O=C(O)c1ccc(-c2ccccc2)cc1`, the Plasma selectivity in test [3] was found to be 0.08. Besides, the Fibril formation came to 51.5% in test [4] and 14.3% in test [5].

In turn, `Oc1cccc(-c2ccccc2F)c1` returned a Fibril formation in test [5] of 19.5%.

Molecule `COC(=O)c1cc(-c2ccc(F)cc2F)ccc1O` gave a Fibril formation in test [5] of 38.5%.

`O=Cc1ccccc1-c1ccccc1` registered a Fibril formation in test [5] of 72.5%.

In the case of `Oc1cccc(-c2ccc(F)cc2F)c1`, the Fibril formation in test [5] was found to be 31.5%.

As to `O=C(O)c1cccc(-c2ccccc2F)c1`, the Plasma selectivity result in test [3] is given as “None observed”. Besides, the Fibril formation in test [4] came out at 39.4%; in test [5], 9.8%.

On to `O=C(O)c1cccc(-c2ccccc2)c1`, for which the Fibril formation in test [5] was determined as 30.8%.

On to `Oc1cccc(-c2cc(F)cc(F)c2)c1`, for which the Plasma selectivity in test [3] was 0.18. For the same molecule, the Fibril formation in test [4] came out at 40.9%; in test [5], 10.2%.

Consider `Oc1ccc(-c2ccc(F)cc2F)cc1`, for which the Fibril formation in test [5] stood at 32.4%.

In the case of `OCc1cccc(-c2cc(Cl)cc(Cl)c2)c1`, in test [3], the Plasma selectivity came out at 0.89. Moreover, the Fibril formation in test [4] was 30%; in test [5] it was 3.3%.

For `O=C(O)c1cc(-c2ccc(Cl)cc2Cl)ccc1O`, the Plasma selectivity in test [3] came to 0.27. The Fibril formation is 29.9% in test [4] and 3.6% in test [5].

In the case of `Fc1ccccc1-c1ccccc1`, in test [5], the Fibril formation worked out at 99.4%.

Take `O=Cc1cccc(-c2ccccc2)c1`: the Fibril formation in test [5] is 35.4%.

In turn, `Fc1ccc(-c2ccccc2)c(F)c1` returned a Fibril formation in test [5] of 100%.

For the molecule `O=Cc1cccc(-c2cc(Cl)cc(Cl)c2)c1`, the Plasma selectivity in test [3] was found to be 1.3. Besides, the Fibril formation came out at 30.6% in test [4] and 4.4% in test [5].

Take `O=C(O)c1cc(-c2ccccc2)ccc1O`: in test [6], the Plasma selectivity entry is “None observed”. The Fibril formation in test [4] is 47.4%; in test [5] it was 15.4%.

For `Fc1ccc(-c2ccccc2)cc1`, the Fibril formation in test [5] is 100%.

As to `O=C(O)c1cc(-c2ccc(F)cc2F)ccc1O`, the Fibril formation in test [4] stood at 37%; in test [5], 3.4%.

As for `O=C(O)c1ccc(-c2cc(Cl)cc(Cl)c2)cc1`, the Plasma selectivity in test [3] is 1.56. The values for the Fibril formation in test [4] and in test [5] were 41.2% and 4.9%, respectively.

As to `Oc1ccc(-c2ccccc2F)cc1`, the Fibril formation in test [5] was 19.6%.

For `O=Cc1ccc(-c2cc(F)cc(F)c2)cc1`, in test [5], the Fibril formation was 69.6%.

As to `O=C(O)c1ccc(-c2ccccc2F)cc1`, the Plasma selectivity in test [3] was 0.08. Moreover, the Fibril formation was found to be 32.4% in test [4] and 4.8% in test [5].

In the case of `Oc1cccc(-c2ccccc2)c1`, the Fibril formation in test [5] was found to be 61.2%.

With `O=C(O)c1cccc(-c2cc(Cl)cc(Cl)c2)c1`, the Plasma selectivity in test [3] came to 0.8. In addition, the Fibril formation in test [4] came out at 32.7%; in test [5] it was 3%.

Take `O=C(O)c1cccc(-c2cc(F)cc(F)c2)c1`: the Plasma selectivity in test [3] was 0.23. The values for the Fibril formation in test [4] and in test [5] were 35.7% and 5.6%, respectively.

With `OCc1cccc(-c2ccccc2)c1`, the Fibril formation in test [5] amounted to 85.5%.

Turning to `OCc1ccc(-c2cc(Cl)cc(Cl)c2)cc1`, the Plasma selectivity in test [3] is 0.54. Moreover, the values for the Fibril formation in test [4] and in test [5] were 38.9% and 5.9%, respectively.

In the case of `O=C(O)c1ccc(-c2cc(Cl)c(O)c(Cl)c2)cc1`, the Plasma selectivity in test [3] is 0.26. Moreover, the values for the Fibril formation in test [4] and in test [5] were 25.8% and 3.8%, respectively.
